The record followed here is ChEMBL document CHEMBL4049441, “Transforming Sphingosine Kinase 1 Inhibitors into Dual and Sphingosine Kinase 2 Selective Inhibitors: Design, Synthesis, and in Vivo Activity” (J Med Chem, 2017).

Calls of active or inactive are those of the source. The rule behind the calls is not given here.

In test [1] the target is T1, Sphingosine kinase 2 (Homo sapiens) (UniProt Q9NRA0).
T1 sequence (whole entry): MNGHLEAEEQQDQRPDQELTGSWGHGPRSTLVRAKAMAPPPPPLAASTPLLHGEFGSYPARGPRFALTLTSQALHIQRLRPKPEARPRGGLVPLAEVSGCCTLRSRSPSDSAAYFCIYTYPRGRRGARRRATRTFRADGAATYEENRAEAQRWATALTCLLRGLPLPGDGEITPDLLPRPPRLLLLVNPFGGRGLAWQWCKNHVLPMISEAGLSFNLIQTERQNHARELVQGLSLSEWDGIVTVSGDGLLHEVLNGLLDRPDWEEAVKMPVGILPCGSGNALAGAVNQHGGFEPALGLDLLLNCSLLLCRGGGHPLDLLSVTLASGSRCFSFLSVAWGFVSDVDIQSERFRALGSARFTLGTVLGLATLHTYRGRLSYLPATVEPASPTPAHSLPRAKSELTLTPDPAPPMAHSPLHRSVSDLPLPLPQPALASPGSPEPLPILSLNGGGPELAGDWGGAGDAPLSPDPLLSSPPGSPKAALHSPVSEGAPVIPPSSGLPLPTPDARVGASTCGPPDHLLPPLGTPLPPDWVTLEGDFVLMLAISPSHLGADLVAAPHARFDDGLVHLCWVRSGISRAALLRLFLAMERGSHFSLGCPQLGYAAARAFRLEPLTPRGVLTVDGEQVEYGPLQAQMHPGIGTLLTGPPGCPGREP
The test is described as follows: Inhibition of recombinant human SPHK2 assessed as residual activity at 0.3 uM using sphingosine as substrate after 30 mins in presence of gamma-[32P]-ATP by liquid scintillation counting relative to control. Summed up:
(§1)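 Recombinant human SphK1 or SphK2 from cell lysate, briefly incubated with or without compound at 0.3 μM, sphingosine (5 μM for SphK1, 10 μM for SphK2) and 250 μM γ-[³²P]ATP. Radiolabelled S1P extracted, resolved by TLC and counted by scintillation. Activity reported as % of no-inhibitor control; triplicate.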

For test [2], the target named is T2, Sphingosine kinase 2 (Homo sapiens, UniProt Q9NRA0).
T2 sequence (Q9NRA0 whole entry): T1 sequence (whole entry)
Description: Inhibition of recombinant human SPHK2 at using sphingosine as substrate after 30 mins in presence of gamma-[32P]-ATP by liquid scintillation counting.

The target of test [3] is T1, Sphingosine kinase 2 (Homo sapiens). The test is described as follows: Inhibition of recombinant human SPHK2 using sphingosine as substrate up to 1 uM after 30 mins in presence of gamma-[32P]-ATP by liquid scintillation counting.
In test [4] the target is T3, Sphingosine kinase 1 (Homo sapiens, UniProt Q9NYA1).
T3 sequence (Q9NYA1 whole entry): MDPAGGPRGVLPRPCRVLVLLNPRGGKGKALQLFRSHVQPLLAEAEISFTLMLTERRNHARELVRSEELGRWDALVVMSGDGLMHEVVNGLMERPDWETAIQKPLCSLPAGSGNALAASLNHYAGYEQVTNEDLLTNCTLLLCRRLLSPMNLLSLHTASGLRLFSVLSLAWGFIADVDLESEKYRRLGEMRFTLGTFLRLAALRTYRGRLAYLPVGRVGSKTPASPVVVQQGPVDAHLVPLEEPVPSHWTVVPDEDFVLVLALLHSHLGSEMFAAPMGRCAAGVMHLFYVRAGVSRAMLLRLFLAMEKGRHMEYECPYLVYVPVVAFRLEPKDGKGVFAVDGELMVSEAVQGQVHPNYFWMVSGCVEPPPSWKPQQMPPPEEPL
For test [5], the target named is T1, Sphingosine kinase 2 (Homo sapiens). Description: Inhibition of SPHK2 in human U937 cells assessed as decrease in S1P levels after 2 hrs by LC-MS/MS analysis. It counts as cell-based. An outline of the steps:
(§2)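 U937 human histiocytic lymphoma cells (express both SphK isotypes) incubated with compound for 2 h, pelleted, lysed; 2–3 × 10⁶ cells extracted in methanol:chloroform (3:1) with D7-S1P/D7-sphingosine internal standards, KOH hydrolysis, then S1P and sphingosine measured by LC-MS-MS. Expressed as pmol per 10⁶ cells; duplicate experiments; unpaired t test against control.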

Test [6] has the same target. Description: Inhibition of SPHK2 in human U937 cells assessed as effect on sphingosine levels at 0.1 to 1 uM after 2 hrs by LC-MS/MS analysis. Type of test: cell-based. An outline of the steps:
as §2

Test [7] deals with T4, Sphingosine kinase 2 (Mus musculus, UniProt Q9JIA7).
T4 sequence (Q9JIA7 whole entry): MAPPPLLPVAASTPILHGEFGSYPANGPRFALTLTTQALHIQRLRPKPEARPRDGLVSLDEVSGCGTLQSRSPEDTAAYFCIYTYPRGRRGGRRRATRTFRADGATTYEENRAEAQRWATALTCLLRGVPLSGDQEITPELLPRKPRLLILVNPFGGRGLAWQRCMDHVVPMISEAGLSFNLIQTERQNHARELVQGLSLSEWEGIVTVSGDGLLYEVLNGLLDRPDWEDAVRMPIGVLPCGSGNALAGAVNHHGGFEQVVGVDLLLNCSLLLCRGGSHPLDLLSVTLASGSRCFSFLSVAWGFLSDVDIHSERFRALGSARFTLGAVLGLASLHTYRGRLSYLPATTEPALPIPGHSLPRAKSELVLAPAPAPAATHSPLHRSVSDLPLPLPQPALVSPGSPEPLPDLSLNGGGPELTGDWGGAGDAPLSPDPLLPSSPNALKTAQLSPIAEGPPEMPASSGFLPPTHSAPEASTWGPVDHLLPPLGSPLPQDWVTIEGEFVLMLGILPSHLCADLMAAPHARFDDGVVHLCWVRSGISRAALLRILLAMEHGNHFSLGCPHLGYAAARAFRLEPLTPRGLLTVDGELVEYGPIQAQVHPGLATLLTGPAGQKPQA
Description: Inhibition of recombinant mouse SPHK2 using sphingosine as substrate in presence ATP.

Test [8] deals with T3, Sphingosine kinase 1. Description: Inhibition of recombinant human SPHK1 using sphingosine as substrate in presence ATP. Summed up:
as §1

A short description of test [9]: Selectivity ratio of Ki for recombinant human SPHK1 to Ki for recombinant mouse SPHK2.
Test [10] has as its system Mus musculus. The test is described as follows: In vivo inhibition of SPHK2 in C57BL/6J mouse assessed as increase in S1P levels at 10 mg/kg, ip after 2 to 6 hrs by LC-MS/MS analysis. Type of test: functional, organism-based. An outline of the steps: (§3)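 Single intraperitoneal dose of 10 mg/kg in C57BL6/j mice, groups of 3 to 4; vehicle controls received an equal volume of 2% hydroxypropyl-β-cyclodextrin. Blood was sampled at set time points over 24 h. Whole blood (10 μl) was extracted in methanol:chloroform (3:1) with D7-S1P and D7-sphingosine internal standards, base-hydrolysed with KOH, and S1P quantified by reverse-phase C18 LC-MS-MS.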

Test [11] has as its system Mus musculus. Description: In vivo inhibition of SPHK2 in C57BL/6J mouse assessed as increase in S1P levels at 10 mg/kg, ip after 24 hrs by LC-MS/MS analysis. Type of test: functional, organism-based. An outline of the steps:
as §3

The target of test [12] is T1, Sphingosine kinase 2 (Homo sapiens). The test is described as follows: Inhibition of SPHK2 in human U937 cells assessed as effect on sphingosine levels at 0.3 to 1 uM after 2 hrs by LC-MS/MS analysis. Type of test: cell-based. Summed up:
as §2

As for `N=C(N)N1CCC[C@H]1Cc1nc(-c2ccc(Nc3nc(-c4cccc(-c5ccccc5)c4)cs3)cc2)no1`, the Activity in [1] was found to be 73%.

For `Cc1ccc(-c2csc(Nc3ccc(-c4noc(C[C@@H]5CCCN5C(=N)N)n4)cc3)n2)cc1`, the Activity in [1] is 80%.

In the case of `N=C(N)N1CCC[C@H]1Cc1nc(-c2ccc(Nc3nc(-c4ccc(F)c(F)c4)cs3)cc2)no1`, the Activity in test [1] amounted to 51%.

For the compound `N=C(N)N1CCC[C@H]1Cc1nc(-c2ccc(Nc3nc(-c4cccc(OC(F)(F)F)c4)cs3)cc2)no1`, the Activity in test [1] turned out to be 82%.

For the compound `N=C(N)N1CCC[C@H]1Cc1nc(-c2ccc(Nc3nc(-c4cc5ccccc5o4)cs3)cc2)no1`, in test [1], the Activity is 67%.

With `N=C(N)N1CCC[C@H]1Cc1nc(-c2ccc(Nc3nc(-c4cccc(F)c4)cs3)cc2)no1`, in test [1], the Activity is 45%.

For the compound `N=C(N)N1CCC[C@H]1Cc1nc(-c2ccc(Nc3nc(-c4ccc(F)cc4)cs3)cc2)no1`, the Activity in test [1] was found to be 55%.

One may read the Ki as a dissociation constant, usually derived from enzyme kinetics or from competition with a known ligand. As for `N=C(N)N1CCC[C@H]1Cc1nc(-c2ccc(Nc3nc(-c4cc(F)cc(C(F)(F)F)c4)cs3)cc2)no1`, the Activity in test [1] stood at 30%. For the same compound, the Ki in test [2] is 170 nM.

`N=C(N)N1CCC[C@H]1Cc1nc(-c2ccc(Nc3nc(-c4ccc(F)c(C(F)(F)F)c4)cs3)cc2)no1`: the Activity in test [1] came to 33%. For the same compound, the Ki in [2] came out at 170 nM.

On to `N=C(N)N1CCC[C@H]1Cc1nc(-c2ccc(Nc3nc(-c4ccccc4F)cs3)cc2)no1`, for which, in [1], the Activity amounted to 44%.

For the compound `N=C(N)N1CCC[C@H]1Cc1nc(-c2ccc(Nc3nc(-c4ccc(Cl)c(Cl)c4)cs3)cc2)no1`, the Activity in test [1] came out at 46%.

As for `N=C(N)N1CCC[C@H]1Cc1nc(-c2ccc(Oc3nc(-c4ccc(C(F)(F)F)cc4)cs3)cc2)no1`, the Activity in [1] amounted to 55%.

`COc1ccc(-c2csc(Nc3ccc(-c4noc(C[C@@H]5CCCN5C(=N)N)n4)cc3)n2)cc1Cl`: in [1], the Activity came to 71%.

As for `N=C(N)N1CCC[C@H]1Cc1nc(-c2ccc(Nc3nc(-c4ccc(C(F)(F)F)cc4)cs3)cc2)no1`, the Activity in [1] is 36%. Also, the inhibitory constant (Ki) in test [2] stood at 390 nM.

Turning to `N=C(N)N1CCC[C@H]1Cc1nc(-c2ccc(Nc3nc(-c4cc(C(F)(F)F)ccc4F)cs3)cc2)no1`, the Activity in [1] was found to be 48%.

`N=C(N)N1CCC[C@H]1Cc1nc(-c2ccc(Nc3nc(-c4ccccc4C(F)(F)F)cs3)cc2)no1`: the Activity in [1] was determined as 72%.

For the compound `N=C(N)N1CCC[C@H]1Cc1nc(-c2ccc(Nc3nc(-c4ccccc4)cs3)cc2)no1`, the Activity in test [1] was determined as 83%.

For `N=C(N)N1CCC[C@H]1Cc1nc(-c2ccc(Nc3nc(-c4cccc(Cl)c4)cs3)cc2)no1`, the Activity in test [1] stood at 45%.

Take `CN(c1ccc(-c2noc(C[C@@H]3CCCN3C(=N)N)n2)cc1)c1nc(-c2ccc(-c3ccccc3)cc2)cs1`: the Activity in test [1] stood at 100%. For the same compound, in test [3], the inhibition result is “inactive”.

As to `CCCCCOc1ccc2cc(-c3noc([C@H]4[C@@H](O)CCN4C(=N)N)n3)ccc2c1`, in [4], affinity was put at a Ki of 730 nM.

As to `N=C(N)N1CCC[C@H]1Cc1nc(-c2ccc(Nc3nc(-c4cccc(C(F)(F)F)c4)cs3)cc2)no1`, the Activity in test [1] was determined as 28%. Moreover, the inhibition entry in test [5] is “Dose-dependent effect”. In [2], the Ki came out at 90 nM. For the same compound, in test [6], the inhibition result is “Active”.

Consider `COc1ccc(-c2csc(Nc3ccc(-c4noc(C[C@@H]5CCCN5C(=N)N)n4)cc3)n2)cc1`, for which the Activity in test [1] turned out to be 100%.

Regarding `N=C(N)N1CCC[C@H]1Cc1nc(-c2ccc(Nc3nc(-c4ccc(-c5ccc(C(F)(F)F)cc5)cc4)cs3)cc2)no1`, in test [1], the Activity turned out to be 96%.

For `COc1ccc(-c2csc(Nc3ccc(-c4noc(C[C@@H]5CCCN5C(=N)N)n4)cc3)n2)cc1OC`, the Activity in test [1] worked out at 100%.

Consider `N=C(N)N1CCC[C@H]1Cc1nc(-c2ccc(Nc3nc(-c4ccc(Br)cc4)cs3)cc2)no1`, for which the Activity in test [1] turned out to be 46%.

`N=C(N)N1CCC[C@H]1Cc1nc(-c2ccc(Nc3nc(-c4cccnc4)cs3)cc2)no1`: in test [1], the Activity worked out at 94%.

As to `CCCCCCCCc1ccc2cc(-c3noc(C4CCCN4C(=N)N)n3)ccc2c1` (single isomer, unassigned), the inhibitory constant (Ki) in test [7] is 1300 nM; in test [8] it was 12000 nM. The Ratio Ki in [9] turned out to be 10.

`N=C(N)N1CCC[C@H]1Cc1nc(-c2ccc(Nc3nc(-c4ccc(-c5cccc(C(F)(F)F)c5)cc4)cs3)cc2)no1`: the Activity in [1] amounted to 85%.

As to `N=C(N)N1CCC[C@H]1Cc1nc(-c2ccc(Nc3nc(-c4cccc(Br)c4)cs3)cc2)no1`, in test [1], the Activity was found to be 44%.

For `N=C(N)N1CCC[C@H]1Cc1nc(-c2ccc(Nc3nc(-c4ccc(OC(F)(F)F)cc4)cs3)cc2)no1`, the Activity in [1] came to 44%. For the same compound, in test [2], the Ki amounted to 250 nM.

For `N=C(N)N1CCC[C@H]1Cc1nc(-c2ccc(Nc3nc(-c4cc(F)cc(F)c4)cs3)cc2)no1`, the Activity in test [1] was determined as 43%.

`N=C(N)N1CCC[C@H]1Cc1nc(-c2ccc(Nc3nc(-c4ccc(Cl)cc4)cs3)cc2)no1`: the Activity in [1] came out at 51%.

In the case of `Cc1ccc(-c2csc(Nc3ccc(-c4noc(C[C@@H]5CCCN5C(=N)N)n4)cc3)n2)cc1C`, the Activity in test [1] came to 67%.

For `N=C(N)N1CCC[C@H]1Cc1nc(-c2ccc(Nc3nc(-c4ccncc4)cs3)cc2)no1`, the Activity in [1] amounted to 94%.

In the case of `COc1cccc(-c2csc(Nc3ccc(-c4noc(C[C@@H]5CCCN5C(=N)N)n4)cc3)n2)c1`, in test [1], the Activity was 100%.

`N=C(N)N1CCC[C@H]1Cc1nc(-c2ccc(Nc3nc(-c4cc(C(F)(F)F)cc(C(F)(F)F)c4)cs3)cc2)no1`: in test [1], the Activity was determined as 63%.

For the compound `N=C(N)N1CCC[C@H]1Cc1nc(-c2ccc(Nc3nc(-c4ccc(-c5ccccc5)cc4)cs3)cc2)no1`, the inhibition entry in test [10], in test [12] and in [6] was “Active” each time. The Activity in test [1] was 27%. Further, in test [11], the inhibition entry was “inactive”. The inhibition result in test [5] is “Dose-dependent effect”. In [2], the Ki was 90 nM.

On to `N=C(N)N1CCC[C@H]1Cc1nc(-c2ccc(Nc3nc(-c4ccc(-c5ccc(F)cc5)cc4)cs3)cc2)no1`, for which the Activity in test [1] was determined as 31%.
